Experimental data of several laboratories.
Lines come from different studies, so protocols differ.

| Compound | cell line | assay | setting | endpoint | value |
| --- | --- | --- | --- | --- | --- |
| S=C(Nc1ccccc1)Nc1ccc(Oc2nnc(-c3ccc(Cl)cc3)c3ccccc23)cc1 | HepG2 | cell growth or viability, MTT | 0.312 µM | cell death | 1.34% |
| CCOC(=O)c1nn(-c2cccc(Cl)c2)/c(=N/N=C(\C)c2ccc(NC(=O)c3ccc(Cl)cc3)cc2)s1 | HepG2 | cell growth or viability, MTT | 10 µM | viability | 4.04% |
| CC(=NNC(=O)c1ccccc1Br)c1ccc(Nc2nnc(-c3ccc(Cl)cc3)c3ccccc23)cc1 | HepG2 | cell growth or viability, MTT | 5 µM | cell death | 95.6% |
| CC(C)(C)c1cnc(CSc2cnc(NC(=O)C3CCN(CCCCCCCSc4cccc5c4C(=O)N(C4CCC(=O)NC4=O)C5=O)CC3)s2)o1 (stereo not drawn) | HH | cell growth or viability, CCK-8 | 50 nM | viability | 96% |
| CCOC1CCN(C(=O)/C=C/c2nn(Cc3cccc(C)c3)c3nc(NC)ncc23)CC1 | OE33 | cell growth or viability, resazurin | 5 days | EC50 | 2.28 µM |
| Cc1cc(C)n(C(C(=O)OC(C)C)n2nc(C)cc2C)n1 | A-431 | cell growth or viability, MTT | 72 h | IC50 | > 50 µM |
| CC(C)(C)c1cnc(CSc2cnc(NC(=O)C3CCN(CCCCCSc4cccc5c4CN(C4CCC(=O)NC4=O)C5=O)CC3)s2)o1 (stereo not drawn) | HH | cell growth or viability, CCK-8 | 1 nM | viability | 96.6% |
| O=C(Nc1ccccc1)Nc1cc(Br)cc(C(F)(F)F)c1 | LAD2 | degranulation | – | IC50 | 8.01 µM |
| CNc1ncc2c(/C=C/C(=O)N3CCC(OC)CC3)nn(Cc3ccc(C)cc3)c2n1 | OE33 | cell growth or viability, resazurin | 5 days | EC50 | 2.49 µM |
| CC(C)(C)c1cnc(CSc2cnc(NC(=O)C3CCN(C(=O)COCCOCCSc4cccc5c4C(=O)N(C4CCC(=O)NC4=O)C5=O)CC3)s2)o1 (stereo not drawn) | HH | cell growth or viability, CCK-8 | 0.1 µM | viability | 100% |
| CC(=O)c1nn(-c2ccccc2Cl)/c(=N/N=C(\C)c2ccc(NC(=O)c3ccccc3)cc2)s1 | HepG2 | cell growth or viability, MTT | 0.625 µM | viability | 5.95% |
| CNc1ncc2c(/C=C/C(=O)N3CCC(OC)CC3)nn(Cc3ccccc3)c2n1 | OE33 | cell growth or viability, resazurin | 5 days | EC50 | 7.49 µM |
| CC(=NNC(=O)c1cccnc1)c1ccc(Nc2nnc(-c3ccc(Cl)cc3)c3ccccc23)cc1 | HepG2 | cell growth or viability, MTT | 5 µM | cell death | 96.8% |
| CNc1ncc2c(/C=C/C(=O)N3CCC(OC)CC3)nn(CCC(C)C)c2n1 | OE33 | cell growth or viability, resazurin | 5 days | EC50 | 19.7 µM |
| CC(=NNC(=S)Nc1ccccc1)c1ccc(Nc2nnc(-c3ccc(Cl)cc3)c3ccccc23)cc1 | HepG2 | cell growth or viability, MTT | 10 µM | cell death | 95.7% |
| CNc1ncc2c(/C=C/C(=O)N3CCCC(OC)C3)nn(Cc3cccc(C)c3)c2n1 (stereo not drawn) | OE33 | cell growth or viability, resazurin | 5 days | EC50 | 17.6 µM |
| CC(C)(C)c1cnc(CSc2cnc(NC(=O)C3CCN(CCCCSc4cccc5c4C(=O)N(C4CCC(=O)NC4=O)C5=O)CC3)s2)o1 (stereo not drawn) | HH | cell growth or viability, CCK-8 | 0.1 µM | viability | 97.9% |
| CC(=NNC(N)=S)c1ccc(Nc2nnc(-c3ccc(Cl)cc3)c3ccccc23)cc1 | HepG2 | cell growth or viability, MTT | 10 µM, 24 h | viability | 7.32% |
| CNc1ncc2c(/C=C/C(=O)N3CCC(OC)CC3)nn(Cc3ccccc3OC)c2n1 | OE33 | cell growth or viability, resazurin | 5 days | EC50 | 7.72 µM |
| O=C(Nc1ccc(Oc2nnc(-c3ccc(Cl)cc3)c3ccccc23)cc1)c1ccccc1 | HepG2 | cell growth or viability, MTT | 2.5 µM, 24 h | viability | 3.4% |
| C=CC(=O)NC1CCN(c2ncc3ncnc(Nc4ccc(Oc5ccc6c(c5)ncn6C)c(C)c4)c3n2)CC1 | PANC-03-27 | cell growth or viability | – | EC50 | 0.0333 µM |
